Screens: PubChem, Broad Institute
MITF act = activators of MITF-driven TRPM1 promoter reporter, primary screen, cell-based, SK-MEL-5, luciferase, single point | hit rate 0.75% among 300,000 | activation, % at 12.5 µM | SK-MEL-5 TRPM1-promoter luciferase, 24 h; % of positive control, neutral wells = 0 | AID 588334, 2011;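 active = mean activation of at least 80% with every replicate also reaching 80%; inconclusive = mean reaches 80% but some replicate falls short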;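 also: 0% = neutral control wells and 100% = parthenolide positive control wells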
Wnt bcat act = Wnt/beta-catenin pathway activators, primary screen, cell-based, plate reader, single point | Wnt/beta-catenin reporter cell assay, activator | activation, % at 9.35 µM | hit rate 1.2% among 300,000 | AID 743398, 2014; in the data active = activation above about 30%, passing the limit was not always enough; inconclusive = no clear call, values can overlap the other calls;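 also: 0% = neutral control wells and 100% = positive control wells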
ERAP1 HTS inh = human ERAP1 aminopeptidase inhibitors, primary screen, biochemical, single point, plate reader; recombinant ERAP1, Leu-AMC fluorescence, 60 min; Endoplasmic reticulum aminopeptidase 1 (Homo sapiens), Q9NZ08; hit rate 0.15% among 340,000; inhibition, % at 10.7 µM;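 active = mean replicate inhibition of at least 30%, or all replicates individually reaching that 30% level; inactive = mean below 30% and not every replicate reaching it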;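 also: 0% = neutral control wells and 100% = L-leucinethiol positive control wells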
Target sequence (Q9NZ08 whole entry, looked up): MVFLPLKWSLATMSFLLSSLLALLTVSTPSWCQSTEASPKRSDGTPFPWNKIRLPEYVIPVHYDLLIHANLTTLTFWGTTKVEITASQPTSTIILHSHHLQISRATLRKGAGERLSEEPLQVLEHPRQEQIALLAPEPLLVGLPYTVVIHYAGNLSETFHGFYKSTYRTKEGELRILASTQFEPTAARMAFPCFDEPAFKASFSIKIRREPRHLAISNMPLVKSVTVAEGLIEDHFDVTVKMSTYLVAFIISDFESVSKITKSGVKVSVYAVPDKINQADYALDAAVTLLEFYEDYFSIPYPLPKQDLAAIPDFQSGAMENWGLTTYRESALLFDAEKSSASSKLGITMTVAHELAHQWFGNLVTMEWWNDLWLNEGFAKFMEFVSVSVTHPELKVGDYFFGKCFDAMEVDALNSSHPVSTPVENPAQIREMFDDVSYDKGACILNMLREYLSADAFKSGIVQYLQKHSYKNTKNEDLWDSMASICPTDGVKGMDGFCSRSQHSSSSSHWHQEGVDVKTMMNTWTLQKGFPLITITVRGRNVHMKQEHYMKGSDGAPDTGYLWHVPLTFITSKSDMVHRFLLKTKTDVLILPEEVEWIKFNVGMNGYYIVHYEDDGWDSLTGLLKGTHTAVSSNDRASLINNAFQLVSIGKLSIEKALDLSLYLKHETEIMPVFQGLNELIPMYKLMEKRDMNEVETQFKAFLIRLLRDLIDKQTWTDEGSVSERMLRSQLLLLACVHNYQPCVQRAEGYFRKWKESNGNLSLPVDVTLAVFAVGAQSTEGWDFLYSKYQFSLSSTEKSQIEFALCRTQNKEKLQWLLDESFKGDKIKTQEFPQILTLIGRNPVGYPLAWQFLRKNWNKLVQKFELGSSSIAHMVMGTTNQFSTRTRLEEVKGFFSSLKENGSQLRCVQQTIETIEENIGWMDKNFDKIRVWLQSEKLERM
Cneo AK release = Cryptococcus neoformans cell lysis inducers, primary screen, AK release luminescence, single concentration | C. neoformans lysis, adenylate kinase release luminescence, 4 h; normalised: neutral wells 0, clomiphene wells 100 | lysis activity, % at 15 µM | hit rate 0.2% among 360,000;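 active = mean lysis activity across replicates of at least 80%, whatever share of replicates individually reach that level; inactive = mean lysis activity below 80%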
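Test system: log-phase Cryptococcus neoformans yeast cells; Quantity: yeast cell density of 5 × 10^6 cells/mL; Buffer or medium: YPD; Doses: single compound concentration per well; Timing: 4 h at 37 °C static, read 1 h later; Measured by: AK luminescence; Read-out basis: lysis from increased AK signal; Control set: Clomiphene as positive control.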
HIV Env fusion = inhibitors of HIV-1 Env-driven cell-cell fusion, primary screen, HeLa-JRFL effector, CEM21 target cells, luciferase; hit rate 1.1% among 360,000; AID 651610, 2012; inhibition, % at 12.3 µM;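 active = mean replicate inhibition score of at least 50 and every replicate individually at or above 50; inconclusive = only one of the two criteria met; inactive = mean below 50 and not all replicates reaching 50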;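 also: 0% = plate neutral controls and 100% = maraviroc near 300 nM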
esBAF inh = Bmi1 luciferase reporter increase in mESCs, primary screen, esBAF inhibitor project, mouse ES cells, Bmi1 luciferase knock-in, single point; 24 h; 100% = twice the neutral-well signal; hit rate 2% among 350,000; reporter increase, % at 12.5 µM; AID 602393, 2012; in the data active = activation above about 40%; inconclusive = no clear call, values can overlap the other calls;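 also: 0% = median of the plate's neutral control wells and 100% = double that signal; a rise in the Bmi1 reporter signal indicates esBAF inhibition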
* marks the source's active call; other numbers are inactive results; i = inactive; u = inconclusive; x = no result shown; [ ] = another dose, or the depositor's remark. This is a sample that favours compounds with a hit; in the whole collection about 3.5% have one here.

SMILES | MITF act | Wnt bcat act | ERAP1 HTS inh | Cneo AK release | HIV Env fusion | esBAF inh
Cc1cc(C)c(NC(=O)COC(=O)C23CC4CC(CC(O)(C4)C2)C3)c(Cl)c1 | 0.1 | 4.1 | 3.4 | -2.2 | -20.8 | 4.5
Cc1cc(C(=O)N2CCc3ccccc3C2)c(C)o1 | 29.3 | -1.7 | -0.8 | 1.9 | x | 52.4*
Cc1cc(C(=O)Nc2ccc3c(c2)OCO3)no1 | 106.0* | 22.3 | -3.3 | -1.5 | -21.6 | u
CN(C(=O)c1cc(-c2ccc3c(c2)OCO3)on1)c1ccccc1 | 101.0* | 14.2 | 2.6 | 1.4 | -44.5 | 67.5*
O=C(Nc1ccc2c(c1)OCCO2)N1CCN(c2ccc(F)cc2)CC1 | 0.1 | 4.3 | x | -1.3 | 28.4 | 24.4
COc1ccc(S(=O)(=O)N(C)C[C@H]2OCCCC[C@@H](C)Oc3ccc(N(C)C)cc3C(=O)N([C@@H](C)CO)C[C@@H]2C)cc1 | x | x | -2.7 | -2.4 | -73.1[16.7 µM] | 1.7
O=C(CN1CCOCC1)N/N=C/c1ccc(-c2ccc(C(=O)O)cc2)o1 | -3.3 | 11.8 | 93.2* | x | 13.2 | x
Cc1ccc(NC(=O)CCc2ccccc2)cc1C | x | 1.6 | 17.4 | -2.1 | -19.8 | 52.2*
COc1ccc(O)c(C(=O)c2cnn(-c3ccccc3)c2)c1 | 32.4 | -2.0 | 1.6 | 0.3 | -6.0 | 52.6*
O=C(Nc1cc(Br)ccc1O)c1cc(-c2ccc3c(c2)OCO3)on1 | 44.5 | 7.2 | 1.0 | -0.3 | -37.1 | 45.5*
O=C([C@@H]1[C@@H](CO)[C@@H]2Cn3c(cccc3=O)[C@H]1N2C(=O)CC1CC1)N1CCCCC1 | x | x | -3.7 | -0.4 | x | -4.1
COc1ccc(/C=C/C(=O)Oc2cccc(/C=N/NC(=O)COc3c(C)cccc3C)c2)cc1 | 15.2 | x | x | -0.1 | x | 45.2*
COc1ccc(CN(C)C[C@H]2Oc3ccc(NC(=O)CCC(F)(F)F)cc3CC(=O)N([C@@H](C)CO)C[C@H]2C)cc1 | x | x | 3.6 | -8.4 | -21.2[16.7 µM] | 1.9
CC(C)(C)c1ccc(C(=O)NCCc2ccccc2)cc1 | u | 29.4 | -3.2 | -12.8 | -67.5 | -21.4
Cc1cc(CN(C)C(=O)CC2C(=O)NCCN2Cc2c(F)cccc2Cl)n[nH]1 (stereo unspecified) | 0.5 | -10.7 | -3.6 | x | 64.7* | x
COc1cccc2cc(-c3nc(-c4cccs4)cs3)c(=O)oc12 | 85.2* | 59.3* | x | 0.1 | -351.6 | x
CCN(CC)c1ccc(NC(=O)c2cnn(CC)c2)cc1 | 14.4 | x | x | x | x | 53.6*
Cn1c(N)c(C(=O)COC(=O)c2cc(S(=O)(=O)N3CCOCC3)ccc2F)c(=O)n(C)c1=O | -82.2 | 95.9* | -0.2 | 4.4 | x | 5.2
O=C(COC(=O)c1cccc(Br)c1)NC1CCCCCCC1 | x | -0.2 | 1.8 | -1.7 | 58.3* | -3.9
C[C@@H]1CN([C@@H](C)CO)S(=O)(=O)c2ccc(C#CC(C)(C)O)cc2O[C@@H]1CN(C)C(=O)C1CCCCC1 | x | x | -0.2 | -0.5 | -104.7[16.7 µM] | -2.4
CN(C)C(=O)C[C@H]1CC[C@H]2[C@H](COc3ccc(NC(=O)Nc4cccc(Cl)c4)cc3C(=O)N2C)O1 | x | x | -1.9 | 4.0 | x | -4.6
C[C@H]1CN([C@@H](C)CO)C(=O)c2ccccc2-c2ccccc2CO[C@@H]1CN(C)C(=O)C1CC1 | x | x | -0.5 | 1.7 | -9.5[16.7 µM] | -1.8
O=C(CSc1nnc(C2CC2)n1C1CC1)c1ccc(F)c(F)c1 | 16.1 | 8.6 | 0.5 | -2.2 | x | 26.2
Cn1nccc1C(=O)Nc1ccc(Cl)cc1 | 62.7 | 3.1 | 3.1 | -0.6 | x | 48.2*
C=CCn1cnc2c(nnn2-c2ccc(C)c(C)c2)c1=O | 110.4* | 5.0 | -1.2 | x | -4.7 | x
SMILES | MITF act | Wnt bcat act | ERAP1 HTS inh | Cneo AK release | HIV Env fusion | esBAF inh
COc1ccc(NC(=O)Nc2ccc3c(c2)CCC3)cc1 | 104.6* | 12.6 | -3.2 | 0.5 | -34.8 | 51.6*
COc1ccc2cc(-c3ccccc3)c(=O)oc2c1 | 35.5 | 41.7* | 2.8 | -24.3 | -109.5 | 3.3
COC(=O)N(C)c1nc2ccccc2s1 | 38.8 | x | x | -0.7 | x | 27.1
COc1cccc2c1C(=O)c1c(O)c3c(c(O)c1C2=O)C[C@@](O)(C(=O)CO)C[C@@H]3O[C@H]1C[C@H](N)[C@@H](O)[C@H](C)O1 | -81.4 | x | x | -2.1 | x | -83.3
C[C@H]1CN([C@@H](C)CO)C(=O)c2cccc(NC(=O)c3ccc(-c4nccs4)cc3)c2O[C@@H]1CN(C)S(=O)(=O)c1cn(C)cn1 | x | x | -0.5 | 4.2 | 4.5[16.7 µM] | -2.3
CCc1sc(C(=O)Nc2nccs2)cc1C | 55.9 | 46.9* | -2.7 | -3.7 | -117.3 | -1.3
Cc1ccc(C(=O)Nc2ccc3nc(C)sc3c2)s1 | 44.7 | x | x | -1.5 | x | 58.4*
c1csc(-c2nc(N3CCCCC3)no2)c1 | 81.0* | 35.3* | -1.8 | 1.7 | -74.0 | u
Cc1ccc(CNCc2ccccc2Cl)cc1 | 9.7 | x | x | -0.2 | x | 7.9
O=C(C[C@H]1CC[C@@H]2NC[C@H](O)COC[C@H]2O1)NCCN1CCCC1 | x | x | 2.8 | x | x | x
COc1ccc(NC(=O)N(C)C[C@@H]2Oc3ncc(-c4ccccc4)cc3C(=O)N([C@H](C)CO)C[C@@H]2C)cc1 | x | x | x | x | -1.0[16.7 µM] | x
c1c2c(cc3sc(N4CCCCC4)nc13)OCO2 | -4.2 | 53.8* | x | -16.1 | -280.4 | x
CO[C@@]12[C@@H]3N[C@@H]3CN1C1=C(C(=O)C(N)=C(C)C1=O)[C@@H]2COC(N)=O | x | -3.7 | -5.1 | x | 62.6* | x
COc1ccc(N(C(=O)c2ccco2)C(C(=O)NC2CCCC2)c2ccncc2)cc1 (stereo unspecified) | 18.2 | 0.0 | -0.1 | -0.5 | -8.4 | 0.7
CC1CCC(C(C)C)C(OC(=O)Cn2c(-c3ccccc3)[n+](C)c3ccccc32)C1 (stereo unspecified) | -86.2 | -2.3 | 5.8 | 10.8 | 69.0* | x
COc1ccc(NC(=O)Nc2ccc3oc(C)nc3c2)cc1 | 44.0 | 39.8* | 5.5 | x | -31.9 | x
CCN(CC)C(=O)Cn1cc(C(=O)C(=O)Nc2ccc3c(c2)OCCO3)c2ccccc21 | 82.0* | -1.0 | -2.6 | -3.9 | -52.4 | 60.4*
C[C@H](CO)N1C[C@H](C)[C@@H](CN(C)Cc2ccc(C(=O)O)cc2)Oc2ccc(NS(=O)(=O)c3ccc(F)cc3)cc2C1=O | x | x | -0.1 | 2.8 | 17.4[16.7 µM] | 0.5
CN(C[C@H]1N[C@H](CO)[C@H]1c1ccc(-c2cccc(F)c2)cc1)S(C)(=O)=O | x | x | -5.7 | -0.8 | x | -1.1
Cc1ccc(S(=O)(=O)N2CCC(=O)N(CCOCc3ccc(Cl)cc3)CC2)cc1 | x | -3.0 | 5.0 | -1.0 | 56.4* | 15.6
Cc1ccc(S(=O)(=O)N2C[C@H](O)COC[C@H]3O[C@@H](CC(=O)N[C@@H]4CCN(Cc5ccccc5)C4)CC[C@@H]32)cc1 | x | x | -0.7 | 12.8 | x | 0.8
COc1ccc(/C=C2\CCCC3C2=NN(C(=O)c2scnc2C)C3c2ccc(OC)c(OC)c2)cc1OC (stereo unspecified) | -13.2 | x | x | 0.3 | 65.6* | -1.2
O=C(Nc1ccc(NC(=O)c2ccco2)nc1)c1ccco1 | -2.3 | -3.8 | 3.8 | x | 16.1 | x
COc1ccc(S(=O)(=O)N(C)C[C@@H]2OCCCC[C@@H](C)Oc3ccc(NC(=O)Nc4cccc5ccccc45)cc3C(=O)N([C@@H](C)CO)C[C@H]2C)cc1 | x | x | -5.5 | 1.0 | -13.4[16.7 µM] | 1.2
